MrgX1 PAM = human MrgX1 positive allosteric modulation, primary screen; actives 0.63% (n = 310,000); MrgX1-HEK293, Fluo-4 calcium flux, FDSS; stronger effect = higher value; B-score at 10 µM; Q96LB2; AID 588675;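 active = plate-corrected calcium response at least 3 library SD above typical, normal starting fluorescence, not activating the receptor alone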;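 also: compound read alongside a low EC10 to EC30 dose of BAM8-22 agonist; peak minus trough fluorescence over baseline measured at the second addition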
Target sequence (Q96LB2 whole entry, looked up): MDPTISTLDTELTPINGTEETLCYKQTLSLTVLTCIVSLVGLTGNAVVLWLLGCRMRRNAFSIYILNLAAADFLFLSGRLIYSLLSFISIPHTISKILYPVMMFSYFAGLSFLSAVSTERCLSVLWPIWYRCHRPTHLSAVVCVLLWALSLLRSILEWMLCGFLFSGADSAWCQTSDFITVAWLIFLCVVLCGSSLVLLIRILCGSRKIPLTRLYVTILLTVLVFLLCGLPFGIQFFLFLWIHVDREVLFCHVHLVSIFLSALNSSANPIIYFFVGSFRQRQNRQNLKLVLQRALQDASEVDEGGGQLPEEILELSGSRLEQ
MrgX1 agonist = human MrgX1 receptor agonism, primary screen; MrgX1-HEK293 cells, Fluo-4 calcium fluorescence, agonist mode; stronger effect = higher value; B-score at 10 µM; actives 0.44% (n = 310,000);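 active = calcium response B-score plate-corrected fluorescence ratio at least 3 library SD, with starting fluorescence B-score inside 5 SD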
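Material: MrgX1-expressing HEK293 cells; input: 15,000 cells per well; doses: test compound given as first of three sequential additions; schedule: overnight plating before 1 h dye loading; technique: Fluo-4 NW calcium-flux fluorescence, kinetic read; evaluation: baseline-normalised fluorescence change ratio, B-scored; control set: plate-wise positive and negative controls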
MrgX1 antag = antagonists of human MrgX1 receptor. Q96LB2. MRGX1-HEK293 calcium flux, Fluo-4, BAM8-22 antagonism; stronger effect = lower value. actives 1.3% (n = 310,000). AID 588676. B-score at 10 µM;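 active = calcium-response B-score plate-corrected more than 3 library SD below zero, starting fluorescence within 5 deviations, no agonist response on first addition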;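 also: peak minus trough fluorescence over baseline after final BAM8-22 challenge near maximal dose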
RGS4 act = potentiators or activators of RGS4; actives 0.92% (n = 310,000); HEK293 M3R/inducible RGS4, carbachol calcium flux Fluo4; stronger effect = lower value; B-score at 10 µM;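 active = B-score of the integrated calcium signal more than 4 SD below the library mean, with starting fluorescence not abnormally high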;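 also: negative B-score means reduced calcium response which marks RGS4 activation or potentiation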
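test system = M3R-expressing HEK293 line, RGS4 induced by doxycycline | probe or stimulus = carbachol at ECmax as muscarinic agonist stimulus | timing = dye loading 30 min 37 °C, buffer rest 30 min RT | signal = calcium dye Fluo4 fluorescence | evaluation = B score from integrated fluorescence ratio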
RGS4 inh = inhibitors of human RGS4; P49798; HEK293 M3R/RGS4 inducible, Fluo-4 calcium flux; stronger effect = higher value; triggered by carbachol at its EC20; B-score at 10 µM; actives 0.45% (n = 310,000); AID 463165;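 active = B-score, a plate-corrected calcium signal, over three deviations above library mean, with baseline fluorescence within five deviations of library mean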;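 also: RGS4 expression induced by doxycycline in cells with stable M3 receptor; B-score is computed from the integrated fluorescence ratio over baseline after carbachol; higher B-score means a larger calcium signal and so more RGS4 inhibition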
Target sequence (P49798 whole entry, looked up): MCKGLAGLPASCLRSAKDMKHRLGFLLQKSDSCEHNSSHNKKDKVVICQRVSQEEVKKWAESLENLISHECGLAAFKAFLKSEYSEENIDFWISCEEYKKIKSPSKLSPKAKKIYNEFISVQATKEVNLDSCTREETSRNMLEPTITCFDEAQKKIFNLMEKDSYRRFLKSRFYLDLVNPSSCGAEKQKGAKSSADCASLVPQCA
MrgX1 allo conf = confirmation of human MrgX1 receptor positive allosteric modulators; shares compounds with MrgX1 PAM; MrgX1-HEK293, Fluo-4 calcium fluorescence, FDSS; activation (ratio percentage), % at 10 µM; actives 13% (n = 1,200); AID 602413;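 active = ratio at least 3 SD above the weak peptide control, stable starting fluorescence, no direct agonism earlier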;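 also: compound followed by low BAM8-22 agonist challenge near EC20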
HEK293 Ca flux = MrgX1 antagonist counter-screen hit in parental HEK293 cells; fluorescence ratio F(max-min)/F0 at 10 µM; actives 2% (n = 4,000); Fluo-4 calcium fluorescence, FDSS; shares compounds with MrgX1 antag;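 active = duplicate-averaged calcium fluorescence ratio at least three times the standard deviation of buffer wells, a nonspecific response in parental cells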
HEK293 Ca counter = MrgX1 allosteric activator counter-screen hit in parental HEK293 cells. shares compounds with MrgX1 antag. parental HEK293 calcium flux, Fluo-4 fluorescence ratio; stronger effect = higher value. fluorescence ratio F(max-min)/F0 at 10 µM. actives 0.4% (n = 4,000). AID 624114;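 active = calcium fluorescence ratio, averaged over duplicates, at least 3 SD of the buffer-well ratio, meaning a nonspecific response in receptor-free cells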;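 also: untransfected parental HEK293 lacking MrgX1 used as counterscreen for MrgX1 allosteric activators; fluorescence change taken during the second addition on a kinetic imager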
HEK293 Ca cntr2 = activity in parental HEK293 cells lacking MrgX1 receptor; shares compounds with MrgX1 antag; Fluo-4 calcium fluorescence (FDSS); stronger effect = higher value; fluorescence ratio F(max-min)/F0 at 10 µM; actives 8.7% (n = 4,000);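 active = calcium fluorescence ratio at least three times the spread of buffer wells, meaning a non-specific response in parental cells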
Each line names hits and unclear results; the compound was inactive in the other large screens (follow-up assays come after a bar, where shown). In the library only some 3.5% were active in any assay of this set; here they are far more common.

CC(C)(C)c1ccc(O)c(/C=N\O)c1	MrgX1 PAM 38 | MrgX1 allo conf inactive | HEK293 Ca flux inactive | HEK293 Ca counter inactive | HEK293 Ca cntr2 inactive
CCc1[nH]nc2c1C(c1ccc(C)o1)C(C#N)=C(N)O2 (centres undefined)	MrgX1 PAM 7.6 | MrgX1 allo conf inactive | HEK293 Ca flux inactive | HEK293 Ca counter inactive | HEK293 Ca cntr2 inactive
CC(C)CC(CO)N1CCN(C(=O)c2cccc(C(F)(F)F)c2)CCC1=O (centres undefined)	MrgX1 PAM 10 | MrgX1 allo conf inactive | HEK293 Ca flux inactive | HEK293 Ca counter inactive | HEK293 Ca cntr2 inactive
CCc1cccc(NS(=O)(=O)c2ccc3c(c2)NC(=O)C(C)S3)c1 (centres undefined)	MrgX1 PAM 16 | MrgX1 allo conf inactive | HEK293 Ca flux inactive | HEK293 Ca counter inactive | HEK293 Ca cntr2 inactive
Cc1sc2ncnc(N3CCC(C)CC3)c2c1C	MrgX1 PAM 18 | MrgX1 allo conf 4.3% | HEK293 Ca flux inactive | HEK293 Ca counter inactive | HEK293 Ca cntr2 inactive
Cn1c(=O)[nH]c(=O)c2c1nc(SCCO)n2CC(O)COc1ccccc1 (centres undefined)	none
Cc1cc(C)c(NC(=O)CS(=O)CC(=O)NCCN2CCCCCC2)c(C)c1 (centres undefined)	none
CCc1ccc([C@@H]2CC=C(C(=O)O)[C@H](c3ccc(Cl)cc3)N2S(=O)(=O)c2ccc(C)cc2)cc1	none (no result: RGS4 act, RGS4 inh)
COc1ccc2c(C)cc(SCC(=O)N(C)C3CCS(=O)(=O)C3)nc2c1 (centres undefined)	MrgX1 PAM 10 | MrgX1 allo conf inactive | HEK293 Ca flux inactive | HEK293 Ca counter inactive | HEK293 Ca cntr2 inactive
O=C(O)C1CC=CCC1C(=O)Nc1ccc(N2CCN(Cc3ccccc3)CC2)cc1 (centres undefined)	MrgX1 PAM 7.4 | MrgX1 allo conf inactive | HEK293 Ca flux inactive | HEK293 Ca counter inactive | HEK293 Ca cntr2 inactive
CC(C)[C@@H](COc1ccccc1)N1CCN(Cc2ccccc2)CCC1=O	MrgX1 PAM 14 | MrgX1 allo conf inactive | HEK293 Ca flux inactive | HEK293 Ca counter inactive | HEK293 Ca cntr2 inactive
Cc1cc(C)c2sc(NC(=O)c3ccc([N+](=O)[O-])o3)nc2c1	MrgX1 PAM 20 | MrgX1 allo conf inactive | HEK293 Ca flux inactive | HEK293 Ca counter inactive | HEK293 Ca cntr2 inactive
COc1ccc(S(=O)(=O)c2c(O)c3ccc(C(=O)Nc4cccc(F)c4)cc3[nH]c2=O)cc1	MrgX1 PAM 17 | MrgX1 allo conf inactive | HEK293 Ca flux inactive | HEK293 Ca counter inactive | HEK293 Ca cntr2 inactive
O=C1NC(O)(c2ccccc2)Oc2ccccc21 (centres undefined)	none
COc1ccccc1-n1c(-c2ccc(Cl)cc2)c[nH]c1=S	MrgX1 PAM 7.5 | MrgX1 allo conf inactive | HEK293 Ca flux inactive | HEK293 Ca counter inactive | HEK293 Ca cntr2 inactive
O=C(NCc1ccccn1)C1CCN(Cc2cnn(-c3ccccc3)c2-n2cccc2)CC1	none
Cc1nn(-c2ccc(N3CCCCC3)nn2)c(C)c1CCC(=O)Nc1cc(F)ccc1F	MrgX1 PAM 7.8 | MrgX1 allo conf inactive | HEK293 Ca flux inactive | HEK293 Ca counter inactive | HEK293 Ca cntr2 inactive
Cc1ccc(S(=O)(=O)Nc2cccc(-c3ccc4nncn4n3)c2)cc1	none
COc1cccc(C(=O)Nc2nnc(-c3ccc(Cl)cc3)o2)c1	MrgX1 PAM 8.4 | MrgX1 allo conf inactive | HEK293 Ca flux inactive | HEK293 Ca counter inactive | HEK293 Ca cntr2 inactive
O=C(Nc1nc(-c2ccccc2)ns1)c1cccs1	MrgX1 PAM 7.5 | MrgX1 allo conf 2.7% | HEK293 Ca flux inactive | HEK293 Ca counter inactive | HEK293 Ca cntr2 inactive
Cc1ccc(S(=O)(=O)N(C)C)cc1NC(=S)N1CCc2ccccc21	MrgX1 PAM 11 | MrgX1 allo conf inactive | HEK293 Ca flux inactive | HEK293 Ca counter inactive | HEK293 Ca cntr2 inactive
CCOc1ccc(NC(=O)C2CCCN2S(=O)(=O)c2ccc3c(c2)C(C)(C)C(=O)N3C)cc1 (centres undefined)	none
COc1ccccc1/C=C/C=C(\C#N)C(=O)NC(C)c1ccccc1 (centres undefined)	none
Cc1ccc(Nc2cc(C)nc3c(C)cccc23)cc1	MrgX1 PAM 7.3 | MrgX1 allo conf inactive | HEK293 Ca flux inactive | HEK293 Ca counter inactive | HEK293 Ca cntr2 inactive
CCc1cccc(OCC(=O)Nc2ccccc2N2CCCC2)c1	MrgX1 PAM 19 | MrgX1 allo conf inactive | HEK293 Ca flux inactive | HEK293 Ca counter inactive | HEK293 Ca cntr2 inactive
Cc1cc(C)n2nc(SCC(=O)NC3CCCCC3C)nc2n1 (centres undefined)	none
Cc1nnc(N/N=C/c2ccc(-c3ccc(Br)cc3)o2)n1N	none
CCO[C@H]1OC(C(=O)N2CCN(Cc3ccccc3)CC2)=C[C@@H](c2coc3ccccc3c2=O)[C@@H]1CCCO	none
C=CCN=C1S/C(=C/c2cccc([N+](=O)[O-])c2)C(=O)N1CC=C	none
CCOC(=O)[C@@H]1[C@H]2COc3ccc(Br)cc3[C@@H]2N2C(=O)N(c3ccc(C)cc3)C(=O)[C@]12C	none
COc1ccccc1NC(=S)N(C(C)C)C(C)c1ccccn1 (centres undefined)	none
CCn1c2ccc(C)cc2c2nnc(SCCN3CCCCC3)nc21	none
CCOC(=O)CNC(=O)CSc1nc(-c2ccc(OC)cc2)ns1	MrgX1 PAM 12 | MrgX1 allo conf inactive | HEK293 Ca flux inactive | HEK293 Ca counter inactive | HEK293 Ca cntr2 inactive
Cc1cccc(NC(=O)CSc2nc3ccccc3nc2N2CC(C)OC(C)C2)c1 (centres undefined)	none
O=C(NC(=S)Nc1ncc(Br)cc1Br)c1ccccc1	none
COCCCNC(=O)c1cc(C(=O)c2c(-c3c(Cl)cccc3Cl)noc2C)c[nH]1	none
CCCOC(=O)c1c(NC(=O)/C=C/c2cnn(C)c2C)sc(C(=O)OC)c1C	none
O=S(=O)(Nc1ncnc2c1oc1ccccc12)c1ccc(Cl)s1	MrgX1 PAM 19 | MrgX1 allo conf inactive | HEK293 Ca flux inactive | HEK293 Ca counter inactive | HEK293 Ca cntr2 inactive
CN(C)CCOC(C)(c1ccccc1)c1ccccn1 (centres undefined)	none
Cc1nc2ccccc2cc1OCc1ccccc1	MrgX1 PAM 6.6 | MrgX1 allo conf inactive | HEK293 Ca flux inactive | HEK293 Ca counter inactive | HEK293 Ca cntr2 inactive

Bioassay records: PubChem, Johns Hopkins Ion Channel Center
